Screens deposited in PubChem by several laboratories.
Most compounds without a hit are left out; they make up all but 3.7% or so of the library.
MT stabilize HCS: microtubule stabilization, imaging screen; HeLa tubulin immunostaining HCS, 24 h; share of cells brighter than vehicle mean+2SD; AID 2205; actives 0.83% (n = 200,000); % tubulin-high responders, % at 10 µM;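 active = plate Z-score above 3 for both tubulin-high and condensed-nucleus cell shares, with cell loss under 80%, at 10 µM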;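 also: anti alpha tubulin signal scored within the nucleus-defined area of each cell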
ROMK primary: human ROMK K+ channel modulation, primary screen | P48048 | AID 1918 | B-score at 10 µM | actives 2% (n = 130,000) | Tet-inducible ROMK, thallium flux fluorescence; actives lie on both sides;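 active = signal ratio slope over the read window, or its plate-corrected B-score, at least 3 SD from the plate mean, either direction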;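 also: B-score of the F/F0 ratio slope over 7 to 12 s after thallium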
Target sequence (P48048 whole entry, looked up): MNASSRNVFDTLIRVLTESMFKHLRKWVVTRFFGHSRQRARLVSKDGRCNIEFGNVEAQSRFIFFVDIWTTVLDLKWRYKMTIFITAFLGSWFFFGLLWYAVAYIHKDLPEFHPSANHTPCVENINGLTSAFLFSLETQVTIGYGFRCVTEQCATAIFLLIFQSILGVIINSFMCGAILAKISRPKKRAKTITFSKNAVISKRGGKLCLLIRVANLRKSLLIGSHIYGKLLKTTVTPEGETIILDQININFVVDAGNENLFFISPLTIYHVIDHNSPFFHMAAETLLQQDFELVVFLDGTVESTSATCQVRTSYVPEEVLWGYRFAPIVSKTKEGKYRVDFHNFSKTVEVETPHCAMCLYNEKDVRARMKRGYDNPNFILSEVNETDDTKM
KCC2 mod: KCC2 (human) Cl- transport modulation | B-score of Tl+ flux slope (higher = more flux/activation; lower = inhibition) at 10 µM | Q9H2X9 | KCC2 cells, thallium flux FluoZin-2 fluorescence | actives 2.2% (n = 190,000) | AID 1456;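 active = thallium flux slope and its plate-corrected score both differing from the plate sample mean at a set confidence after two filtering rounds, in either direction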;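 also: slope of fluorescence scaled to starting intensity during 10 to 20 s after thallium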
b-catenin transl: beta-catenin nuclear translocation modulation. actives 0.3% (n = 190,000). AID 1665. HeLa beta-catenin nuclear translocation, immunofluorescence imaging. nuclear translocation activity, % at 5 µM;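 active = nuclear translocation activity above 50% at 5 µM, with a well cell count of 50 or more; inconclusive = wells under 50 cells across six images, flagged as toxic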;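 also: per-cell ratio of nuclear to cytoplasmic median beta-catenin stain intensity; plate controls were DMSO negative control for no effect and GSK-3 inhibitor IX positive control for full effect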
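Read-out: Nuclear/cytoplasmic beta-catenin signal ratio, % activation | Assay system: Human HeLa cell line | Times: 24 h compound exposure at 37°C, 5% CO2 | Signal: Fluorescence imaging of beta-catenin antibody stain plus DAPI | Dosing: 5 µM primary, 0.02–20 µM confirmation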
DTT redox prof: compounds producing H2O2 with reducing agent – biochemical, NIH compound library profiling, artefact control for MLSCN library redox annotation, primary screen. DTT-dependent redox cycling H2O2, phenol red/HRP absorbance; 100% = 100 µM peroxide control, 0% = buffer. activation, % at 10 µM. actives 0.03% (n = 200,000);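 active = activation of at least 50% relative to the plate's high and low controls in the primary single-dose screen; inactive = activation below 50%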;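 also: compound incubated with DTT at 0.8 mM final as the reducing agent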
KCC2 secondary: confirmation of human KCC2 transport modulators. shares compounds with KCC2 mod. HEK293-KCC2, thallium flux, FluoZin2 fluorescence; active compounds read high. normalised thallium flux (F/F0 slope) at 10 µM. actives 15% (n = 3,700);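 active = thallium flux slope above the same plate's solvent-only control mean plus 3 SD; inconclusive = the two replicate wells disagree; inactive = no significant difference from solvent-only control wells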
KCC2 bumet counter: thallium flux despite bumetanide block in KCC2 cells, secondary assay 3; actives 49% (n = 3,700); normalized thallium flux at 10 µM; shares compounds with KCC2 mod; HEK293-KCC2 + bumetanide/ouabain, thallium flux FluoZin2; active compounds read high; AID 1714;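 active = thallium entry rate above the same plate's blocked-transporter control wells by more than 3 SD; inconclusive = the two repeat wells disagree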;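 also: raw slope of fluorescence over initial fluorescence between 10 and 20 s after thallium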
KCC2 secondary2: KCC2 (human) modulation, second secondary assay | shares compounds with KCC2 mod | AID 1715 | actives 23% (n = 3,700) | normalized thallium flux at 10 µM | HEK293-KCC2, thallium flux FluoZin2 fluorescence; actives lie on both sides; F/F0 rise rate, 10–20 s post-thallium;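 active = thallium flux slope more than 3 SD above or below the plate's solvent-only control mean, mostly below; inconclusive = the two repeat wells disagreed; inactive = no significant shift from solvent-only controls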;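 also: raw slope with 0.1% DMSO as baseline and bumetanide as block control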
HEK counter1: acts in parental HEK cells, KCC2 counter-screen. shares compounds with KCC2 mod. HEK293 parental cells, thallium flux FluoZin2, ouabain; baseline-ratio fluorescence slope, 10–20 s after thallium. thallium flux rate (normalised fluorescence) at 10 µM. actives 46% (n = 3,700). AID 1716;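 active = thallium flux rate significantly above the same plate's solvent-only control wells, beyond their mean plus 3 SD; inconclusive = the two replicate wells gave conflicting results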
KCC2 ouabain: KCC2 (human) modulation, ouabain retest. shares compounds with KCC2 mod. HEK293-KCC2, thallium flux FluoZin2 fluorescence; bidirectional: low = inhibitor, high = activator. raw Tl+ flux slope (below DMSO = inhibition, above = activation) at 10 µM. actives 48% (n = 3,700). AID 1717;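 active = thallium flux slope beyond 3 SD from same-plate DMSO control mean in most replicates, usually higher, sometimes lower; inconclusive = repeat tests gave conflicting results; inactive = no significant difference from controls in most replicates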;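 also: slope of initial-normalized fluorescence between seconds 10 and 20 after thallium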
HEK293 Tl flux2: parental HEK flux effect, counter-screen 2. actives 33% (n = 3,700). thallium flux slope at 10 µM. HEK293 parental, thallium flux FluoZin-2 fluorescence slope. shares compounds with KCC2 mod;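 active = thallium flux slope above the same plate's solvent-control mean plus 3 SD in both duplicate wells; inconclusive = duplicate wells that disagreed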;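 also: run without ouabain in cells lacking the KCC2 cotransporter; slope of fluorescence scaled to its starting value between 10 and 20 s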
The depositor's hits bear a star; ? = inconclusive; nt = no result shown.

SMILES	MT stabilize HCS	ROMK primary	KCC2 mod	b-catenin transl	DTT redox prof	KCC2 secondary	KCC2 bumet counter	KCC2 secondary2	HEK counter1	KCC2 ouabain	HEK293 Tl flux2
COc1ccc(C(=O)/C=C/C(=O)N(Cc2ccccc2)C(C(=O)NC2CCCCC2)c2ccncc2)c(O)c1 (configuration not stated)	2.4	-2.43	-0.568	-1.2	0.1	nt	nt	nt	nt	nt	nt
O=C(CSc1nnc(-c2cnccn2)n1Cc1ccco1)c1ccc2ccccc2c1	3.5	-0.19	nt	1.4	0.4	0.0149	0.00462	?	?	0.0129*	0.0092
COCCn1c(=S)[nH]c2ccc(N(C)C)cc2c1=O	4.7	-1.08	3.21*	1.1	0.6	0.00665	0.00828*	0.029	0.00951*	0.0187	0.0121*
O=C(O)CC/C(=C\c1ccc(N2CCOCC2)c([N+](=O)[O-])c1)c1nc2ccccc2s1	4.4	0.0625	-8.46*	-1.5	-2.7	0.00575	0.0048	0.0205*	0.00743	?	0.0111
Cc1ccnc(NS(=O)(=O)c2ccc(NC(=O)C3C4C=CC(C4)C3C(=O)O)cc2)n1 (configuration not stated)	5.5	-1.74	-4.05	-2.6	0.2	nt	nt	nt	nt	nt	nt
COc1ccc(S(=O)(=O)C(C#N)c2nc3ccccc3nc2N2CCCC(C)C2)cc1 (configuration not stated)	1.5	nt	-1.43	-1.6	-3.5	nt	nt	nt	nt	nt	nt
O=C(c1ccccc1F)N1CCN(c2ccc([N+](=O)[O-])c(N3CCOCC3)c2)CC1	1.1	0.179	-1.3	-0.4	-0.8	nt	nt	nt	nt	nt	nt
CCC1=NN2C(=N)/C(=C\c3cccn3-c3ccc(C)c(C)c3)C(=O)N=C2S1	1.8	2.28	7.02*	-2.6	-0.3	0.00624	0.0482*	0.0487*	0.0366*	0.0425*	0.034*
O=C(Nc1nc2ccsc2c(=O)s1)c1ccc(F)cc1	nt	-0.53	3.76*	-1.0	nt	0.01	?	0.0324	0.0111*	0.0207	0.0117
CCc1nnc(NC(=O)CSc2nnc(COc3ccccc3)n2-c2ccc(C)cc2)s1	2.9	0.832	nt	-1.6	0.1	nt	nt	nt	nt	nt	nt
C=CCSc1nc(C)cc(C(=O)OCC)c1C#N	nt	nt	nt	-0.5	nt	nt	nt	nt	nt	nt	nt
COc1ccc(C(=O)c2ccc(OC)cc2O)c(O)c1	2.3	-0.0312	5.76*	-2.9	1.8	0.00876	0.00529	0.029	0.00724	0.0264	0.00974
COc1ccc2c(c1)O/C(=C\c1sccc1C)C2=O	4.4	0.36	-0.109	-2.7	0.2	nt	nt	nt	nt	nt	nt
CCC/C(C)=N/NC(=O)c1ccccc1O	3.0	nt	0.11	0.6	0.2	nt	nt	nt	nt	nt	nt
CN1CCN(CCCNC(=O)c2ccc(/C=C3\Sc4ccccc4N(Cc4ccc(F)cc4)C3=O)cc2)CC1	1.9	-0.255	2.7*	4.1	-0.1	0.00894	0.00515	0.0325	0.00766	0.0189	0.0118
O=P(O)(CCc1ccccc1)CN1CCCCC1	3.6	nt	-0.543	-0.2	2.2	nt	nt	nt	nt	nt	nt
NN/C(=C\[N+](=O)[O-])Nc1ccc(Cl)cc1	4.7	0.0202	6.7*	-2.9	-0.4	0.0109	0.0228*	0.032	0.00999*	0.0214	0.0103
O=c1[nH]nc(SCCS(=O)(=O)c2ccc(F)cc2)n1-c1ccc2c(c1)OCCO2	nt	nt	0.318	0.7	nt	nt	nt	nt	nt	nt	nt
Cc1onc(-c2ccccc2)c1C(=O)NC(=S)Nc1sc2c(c1C#N)CCC(C)C2 (configuration not stated)	5.9	nt	21.4*	0.2	0.6	?	0.0578*	?	0.0238*	0.0366*	0.0251*
COc1ccc(NC(=O)N2CCN(c3ccc([N+](=O)[O-])cc3)CC2)cc1OC	3.9	-2.58	0.08	2.1	0.6	nt	nt	nt	nt	nt	nt
COc1ccc(NC(=O)Cc2c(SC)c3ccccc3n2Cc2ccccc2)cc1	4.6	nt	1.24	-2.2	0.2	nt	nt	nt	nt	nt	nt
Cc1nc(NC(=S)NC(=O)c2cccs2)ccc1Br	5.7	-0.15	36.1*	nt	-0.1	0.0139*	0.115*	0.0341	0.0381*	0.0416*	0.0123*
Cc1ccc(-n2c(=O)c3c4c(sc3n3c(=S)[nH]nc23)CCC4)cc1	nt	nt	-1.25	-3.4	nt	nt	nt	nt	nt	nt	nt
Cc1ccc(NS(=O)(=O)c2cccc([N+](=O)[O-])c2)nc1	3.4	0.931	-0.736	-2.0	-3.4	nt	nt	nt	nt	nt	nt
C/C(=N\NC(=O)c1ccc2c(c1)OCO2)c1ccc(O)cc1	nt	nt	-0.473	0.4	nt	nt	nt	nt	nt	nt	nt
SMILES	MT stabilize HCS	ROMK primary	KCC2 mod	b-catenin transl	DTT redox prof	KCC2 secondary	KCC2 bumet counter	KCC2 secondary2	HEK counter1	KCC2 ouabain	HEK293 Tl flux2
O=C(NCc1ccc2c(c1)OCO2)c1ccc(CSCc2ccccc2Cl)o1	3.1	nt	-0.592	1.7	0.3	nt	nt	nt	nt	nt	nt
Cc1sc2ncnc(SC(C)C#N)c2c1C (configuration not stated)	3.1	nt	3.76*	nt	3.0	?	0.0258*	0.0295	0.0105*	?	?
Cc1ccc(C(=O)CC2(O)C(=O)N(C)c3ccc(Br)cc32)c(C)c1 (configuration not stated)	8.3	nt	-3.63*	-1.2	-0.6	0.00858	?	0.0311	0.00897*	0.022	0.0101
O=C1/C(=C/c2cccs2)NC(=S)N1C1CC1	3.5	2.14	42.9*	5.2	0.3	0.0163*	0.0892*	0.0487*	0.0595*	0.0701*	0.0331*
Cc1ccc(S(=O)(=O)N2CC(O)CC2C(=O)OCC(=O)c2ccccc2Cl)cc1C (configuration not stated)	0.9	nt	-4.15*	-1.3	-0.2	?	0.00437	0.0349	0.00386	0.0155*	0.0111
Cc1cc([N+](=O)[O-])ccc1NCc1ccccc1	2.4	-0.668	-3.07*	5.1	-3.8	0.00598	0.00431	0.0233*	0.00664	0.0167*	0.00898
N#Cc1c(-c2cccs2)cc(-c2cccs2)[nH]c1=O	nt	-2.19	-0.868	-0.4	nt	nt	nt	nt	nt	nt	nt
Cc1nc(C(=O)NC(C)C)nn1-c1cc(Cl)cc(Cl)c1	3.7	1.01	0.0712	0.1	-0.2	nt	nt	nt	nt	nt	nt
